# Test results from the M2OR odorant receptor database.
# Legend:
# Conditions in all cases: stereoisomer not certain
# UniProt L7MU75 = target: T1, UniProt L7MU75
# T1 sequence (whole entry): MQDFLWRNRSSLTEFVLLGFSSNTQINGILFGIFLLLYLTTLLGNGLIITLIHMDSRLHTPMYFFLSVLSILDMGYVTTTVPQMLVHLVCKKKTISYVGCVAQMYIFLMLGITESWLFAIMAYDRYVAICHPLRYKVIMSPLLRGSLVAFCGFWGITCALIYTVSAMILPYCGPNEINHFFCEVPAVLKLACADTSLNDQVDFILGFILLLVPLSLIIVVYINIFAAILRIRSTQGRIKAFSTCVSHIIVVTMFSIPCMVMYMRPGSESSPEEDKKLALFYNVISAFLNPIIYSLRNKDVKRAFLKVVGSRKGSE
# Method in brief: (§1)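 Transient luciferase assays in mammalian cell lines were common, though methods varied by source. The values come from published papers and their supplementary material, with extra details from the original authors when needed. Responsive refers to a measured signal the original authors judged statistically different from baseline, and non-responsive (inactive) to the remainder.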
# UniProt L7N210 = target: T2, UniProt L7N210
# T2 sequence (whole entry): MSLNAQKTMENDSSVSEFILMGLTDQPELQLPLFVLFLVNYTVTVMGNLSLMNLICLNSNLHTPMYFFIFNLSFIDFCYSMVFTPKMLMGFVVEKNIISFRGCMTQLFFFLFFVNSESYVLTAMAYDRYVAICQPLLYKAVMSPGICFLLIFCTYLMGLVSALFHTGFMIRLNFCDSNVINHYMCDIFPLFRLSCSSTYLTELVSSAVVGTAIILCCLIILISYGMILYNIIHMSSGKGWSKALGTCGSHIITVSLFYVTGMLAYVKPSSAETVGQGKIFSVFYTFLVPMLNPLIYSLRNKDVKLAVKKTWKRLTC
# Method in brief: as §1
# UniProt Q3KPB0 = target: T3, UniProt Q3KPB0
# T3 sequence (whole entry): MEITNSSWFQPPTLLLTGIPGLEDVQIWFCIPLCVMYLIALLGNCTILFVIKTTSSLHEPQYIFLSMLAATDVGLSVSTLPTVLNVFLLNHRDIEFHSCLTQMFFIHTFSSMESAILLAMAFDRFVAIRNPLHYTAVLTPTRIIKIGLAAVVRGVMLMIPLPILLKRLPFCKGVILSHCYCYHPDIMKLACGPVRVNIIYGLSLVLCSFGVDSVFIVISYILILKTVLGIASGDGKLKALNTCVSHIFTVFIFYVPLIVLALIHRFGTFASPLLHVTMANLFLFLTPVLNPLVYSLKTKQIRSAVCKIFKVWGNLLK
# Method in brief: as §1
# UniProt Q3U0P3 = target: T4, UniProt Q3U0P3
# T4 sequence (whole entry): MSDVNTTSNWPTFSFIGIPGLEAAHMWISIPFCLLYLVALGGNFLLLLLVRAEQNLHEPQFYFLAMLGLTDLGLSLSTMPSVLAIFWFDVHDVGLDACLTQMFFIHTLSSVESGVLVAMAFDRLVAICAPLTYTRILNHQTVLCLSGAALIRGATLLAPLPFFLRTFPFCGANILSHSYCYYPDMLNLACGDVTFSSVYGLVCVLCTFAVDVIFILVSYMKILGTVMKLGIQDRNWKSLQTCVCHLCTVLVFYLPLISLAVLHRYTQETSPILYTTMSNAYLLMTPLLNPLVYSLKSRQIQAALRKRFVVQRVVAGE
# Method in brief: as §1
# UniProt Q7TQU8 = target: T5, UniProt Q7TQU8
# T5 sequence (whole entry): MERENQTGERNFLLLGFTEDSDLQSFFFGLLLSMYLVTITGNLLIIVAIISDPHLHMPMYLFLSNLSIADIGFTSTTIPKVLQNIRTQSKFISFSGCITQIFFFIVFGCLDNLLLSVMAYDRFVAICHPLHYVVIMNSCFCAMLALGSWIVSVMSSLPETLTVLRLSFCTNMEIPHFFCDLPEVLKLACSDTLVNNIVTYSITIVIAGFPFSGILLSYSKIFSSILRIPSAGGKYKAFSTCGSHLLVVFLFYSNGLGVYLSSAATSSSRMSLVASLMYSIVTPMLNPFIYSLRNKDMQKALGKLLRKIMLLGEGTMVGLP
# Method in brief: as §1
# UniProt Q7TQV4 = target: T6, UniProt Q7TQV4
# T6 sequence (whole entry): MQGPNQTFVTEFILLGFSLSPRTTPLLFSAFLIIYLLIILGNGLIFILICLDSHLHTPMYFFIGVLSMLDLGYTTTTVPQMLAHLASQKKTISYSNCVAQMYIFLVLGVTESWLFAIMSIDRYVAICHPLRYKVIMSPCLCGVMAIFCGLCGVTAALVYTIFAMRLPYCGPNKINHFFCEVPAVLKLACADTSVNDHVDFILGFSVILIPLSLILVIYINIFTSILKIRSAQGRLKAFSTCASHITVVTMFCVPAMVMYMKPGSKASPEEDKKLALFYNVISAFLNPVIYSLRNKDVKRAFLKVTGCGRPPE
# Method in brief: as §1
# UniProt Q7TR71 = target: T7, UniProt Q7TR71
# T7 sequence (whole entry): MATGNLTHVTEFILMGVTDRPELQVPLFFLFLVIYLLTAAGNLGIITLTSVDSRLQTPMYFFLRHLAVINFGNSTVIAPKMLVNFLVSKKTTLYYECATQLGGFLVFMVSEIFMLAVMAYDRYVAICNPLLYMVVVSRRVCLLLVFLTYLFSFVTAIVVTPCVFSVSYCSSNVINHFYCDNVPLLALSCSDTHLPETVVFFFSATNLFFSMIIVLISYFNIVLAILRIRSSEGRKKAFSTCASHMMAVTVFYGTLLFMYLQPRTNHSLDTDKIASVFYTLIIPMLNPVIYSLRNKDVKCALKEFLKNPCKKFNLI
# Method in brief: as §1
# UniProt Q7TR79 = target: T8, UniProt Q7TR79
# T8 sequence (whole entry): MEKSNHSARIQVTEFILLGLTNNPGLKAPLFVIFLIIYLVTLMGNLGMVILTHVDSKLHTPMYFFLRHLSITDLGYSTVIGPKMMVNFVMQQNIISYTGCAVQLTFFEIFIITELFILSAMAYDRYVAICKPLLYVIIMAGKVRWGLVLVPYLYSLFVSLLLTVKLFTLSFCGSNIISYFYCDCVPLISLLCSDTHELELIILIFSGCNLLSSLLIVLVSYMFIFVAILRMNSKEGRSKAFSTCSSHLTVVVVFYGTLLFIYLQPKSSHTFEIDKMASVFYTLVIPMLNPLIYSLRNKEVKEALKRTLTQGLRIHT
# Method in brief: as §1
# UniProt Q7TRA3 = target: T9, UniProt Q7TRA3
# T9 sequence (whole entry): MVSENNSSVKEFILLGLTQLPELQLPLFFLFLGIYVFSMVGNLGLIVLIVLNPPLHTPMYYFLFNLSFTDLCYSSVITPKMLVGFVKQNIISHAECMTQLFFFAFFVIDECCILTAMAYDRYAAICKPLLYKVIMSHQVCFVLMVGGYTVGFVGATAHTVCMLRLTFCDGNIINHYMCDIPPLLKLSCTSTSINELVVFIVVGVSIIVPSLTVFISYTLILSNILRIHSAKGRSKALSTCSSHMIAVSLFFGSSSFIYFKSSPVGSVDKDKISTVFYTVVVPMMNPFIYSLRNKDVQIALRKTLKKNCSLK
# Method in brief: as §1
# UniProt Q7TRE4 = target: T10, UniProt Q7TRE4
# T10 sequence (whole entry): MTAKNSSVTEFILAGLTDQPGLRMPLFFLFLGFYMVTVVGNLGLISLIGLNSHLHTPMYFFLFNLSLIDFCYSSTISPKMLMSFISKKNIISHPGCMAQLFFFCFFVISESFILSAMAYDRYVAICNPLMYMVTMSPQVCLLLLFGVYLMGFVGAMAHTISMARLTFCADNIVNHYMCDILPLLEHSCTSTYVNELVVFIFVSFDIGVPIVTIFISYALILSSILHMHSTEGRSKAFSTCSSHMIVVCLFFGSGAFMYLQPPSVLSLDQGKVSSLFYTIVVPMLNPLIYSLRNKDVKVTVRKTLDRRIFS
# Method in brief: as §1
# UniProt Q7TRM0 = target: T11, UniProt Q7TRM0
# T11 sequence (whole entry): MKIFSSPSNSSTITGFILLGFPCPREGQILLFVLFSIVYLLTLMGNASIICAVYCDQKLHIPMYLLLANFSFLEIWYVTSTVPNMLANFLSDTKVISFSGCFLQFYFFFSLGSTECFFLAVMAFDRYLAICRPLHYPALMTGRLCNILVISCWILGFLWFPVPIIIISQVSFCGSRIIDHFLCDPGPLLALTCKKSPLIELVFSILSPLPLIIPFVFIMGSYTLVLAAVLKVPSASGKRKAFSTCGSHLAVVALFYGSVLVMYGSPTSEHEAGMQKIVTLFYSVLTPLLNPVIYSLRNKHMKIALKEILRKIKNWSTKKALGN
# Method in brief: as §1
# UniProt Q7TRN9 = target: T12, UniProt Q7TRN9
# T12 sequence (whole entry): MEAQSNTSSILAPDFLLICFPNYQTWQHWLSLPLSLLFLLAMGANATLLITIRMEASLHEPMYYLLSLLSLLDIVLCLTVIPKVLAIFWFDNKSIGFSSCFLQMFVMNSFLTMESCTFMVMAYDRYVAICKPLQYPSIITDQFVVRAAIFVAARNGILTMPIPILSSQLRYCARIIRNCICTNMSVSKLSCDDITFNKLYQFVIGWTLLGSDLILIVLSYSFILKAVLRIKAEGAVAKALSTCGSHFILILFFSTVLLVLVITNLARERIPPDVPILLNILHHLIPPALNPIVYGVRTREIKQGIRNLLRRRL
# Method in brief: as §1
# 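Note: active if original authors judged signal statistically different from baseline.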
Structure (SMILES),odorant receptor agonist call (UniProt L7MU75),odorant receptor agonist call (UniProt L7N210),odorant receptor agonist call (UniProt Q3KPB0),odorant receptor agonist call (UniProt Q3U0P3),odorant receptor agonist call (UniProt Q7TQU8),odorant receptor agonist call (UniProt Q7TQV4),odorant receptor agonist call (UniProt Q7TR71),odorant receptor agonist call (UniProt Q7TR79),odorant receptor agonist call (UniProt Q7TRA3),odorant receptor agonist call (UniProt Q7TRE4),odorant receptor agonist call (UniProt Q7TRM0),odorant receptor agonist call (UniProt Q7TRN9)
CCCCCCCCCO,inactive,inactive,inactive,inactive,inactive,inactive,inactive,inactive,inactive,inactive,inactive,active
C=C(CC)CCCC(C)(C)O,inactive,inactive,inactive,inactive,inactive,–,–,inactive,–,–,–,–
CCCCCCC(C)=O,inactive,inactive,inactive,inactive,inactive,inactive,inactive,inactive,inactive,inactive,–,–
CCCCCCCCCS,inactive,inactive,inactive,inactive,inactive,inactive,inactive,inactive,inactive,inactive,–,–
c1ccccc1,inactive,inactive,inactive,inactive,inactive,inactive,inactive,inactive,inactive,inactive,–,–
CCCCCCCCO,inactive,inactive,inactive,inactive,inactive,inactive,inactive,inactive,inactive,inactive,inactive,active
CCCCCC(=O)CC,inactive,inactive,inactive,inactive,inactive,inactive,inactive,inactive,inactive,inactive,–,–
CCCCCOC(=O)CCCCC,inactive,inactive,inactive,inactive,inactive,inactive,inactive,inactive,inactive,inactive,–,–
C=CC(=O)CCCCC,inactive,inactive,inactive,inactive,inactive,–,–,inactive,–,–,–,–
CCCCOC=O,inactive,inactive,inactive,inactive,inactive,inactive,inactive,inactive,inactive,inactive,–,–
C=CC(C)=CCC=C(C)CCC=C(C)C,inactive,inactive,inactive,inactive,inactive,–,–,inactive,–,–,–,–
C=C1C2CCC(C2)C1(C)C (stereo unspecified),inactive,inactive,inactive,inactive,inactive,–,–,inactive,–,–,–,–
Cc1c(C)c(C)c(C=O)c(C)c1C,inactive,active,inactive,inactive,inactive,–,–,inactive,–,–,–,–
CCCCCC=CCCC=O,inactive,inactive,inactive,inactive,inactive,–,–,inactive,–,–,–,–
CCc1occc(=O)c1O,active,active,inactive,inactive,inactive,–,–,inactive,–,–,–,–
